Experimental findings from ChEMBL document CHEMBL1123137 (J Med Chem, 1985) are described below.

A short description of data set [1]: HPLC capacity factor (k'). The class given is ADME.
Data set [2] in a line: Maximum increase in coronary flow (percent) of N6-modified adenosines at 27 uM.
Data set [3] can be described thus: Ionisation constant (pKa). In kind it is physicochemical.
The target in data set [4] is Adenosine receptor A2a (Canis lupus familiaris) (UniProt P11617). The data set is described as follows: Molar potency ratio was evaluated.
A further data set has as its target Albumin (Bos taurus, UniProt P02769). As to the kind of experiment: Serum albumin binding. The conditions noted are these: cattle. In outline:
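Affinity for bovine serum albumin measured by Hummel–Dreyer method adapted for HPLC. Samples of BSA (0.25–2 g/dL) with 25 μM analogue in 0.1 M NaH2PO4, pH 7.4, were applied to an Aquapore OH-100 column equilibrated with 25 μM analogue in the same buffer. Effluent absorbance was read at 254 nm. Duplicate estimates were made at each of two BSA concentrations, usually 1 and 2 g/dL.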

Data set [5] in a line: Molar potency ratio was evaluated at 35 uM.
Data set [6] is described as follows: Molar potency ratio was evaluated at 50 uM.
Data set [7] in a line: Molar potency ratio was evaluated at 107 uM.
Data set [8] in a line: Molar potency ratio was evaluated at 18 uM.
Data set [9] can be described thus: Molar potency ratio was evaluated at 46 uM.
Data set [10] can be described thus: Molar potency ratio was evaluated at 47 uM.
The nature of data set [11]: Molar potency ratio was evaluated at 61 uM.
A short description of data set [12]: Molar potency ratio was evaluated at 27 uM.
The nature of data set [13]: Molar potency ratio was evaluated at 37 uM.

Sequence of Albumin (P02769 whole entry): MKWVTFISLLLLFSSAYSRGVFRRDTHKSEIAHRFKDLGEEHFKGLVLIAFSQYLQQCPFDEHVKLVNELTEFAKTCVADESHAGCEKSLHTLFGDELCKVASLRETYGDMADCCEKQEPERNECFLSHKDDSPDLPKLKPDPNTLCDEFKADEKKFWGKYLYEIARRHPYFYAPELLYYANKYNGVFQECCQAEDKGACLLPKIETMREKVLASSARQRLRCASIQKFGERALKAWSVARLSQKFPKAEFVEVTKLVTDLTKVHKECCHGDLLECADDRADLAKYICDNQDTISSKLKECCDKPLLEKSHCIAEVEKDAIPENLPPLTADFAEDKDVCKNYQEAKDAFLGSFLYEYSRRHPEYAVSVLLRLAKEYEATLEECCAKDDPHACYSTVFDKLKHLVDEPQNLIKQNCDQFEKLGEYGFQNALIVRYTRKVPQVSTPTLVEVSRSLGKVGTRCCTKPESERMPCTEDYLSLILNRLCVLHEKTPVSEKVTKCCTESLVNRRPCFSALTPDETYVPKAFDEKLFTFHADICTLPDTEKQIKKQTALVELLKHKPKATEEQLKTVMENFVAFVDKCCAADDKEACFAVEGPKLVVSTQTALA
Sequence of Adenosine receptor A2a (Canis lupus familiaris) (P11617 whole entry, looked up): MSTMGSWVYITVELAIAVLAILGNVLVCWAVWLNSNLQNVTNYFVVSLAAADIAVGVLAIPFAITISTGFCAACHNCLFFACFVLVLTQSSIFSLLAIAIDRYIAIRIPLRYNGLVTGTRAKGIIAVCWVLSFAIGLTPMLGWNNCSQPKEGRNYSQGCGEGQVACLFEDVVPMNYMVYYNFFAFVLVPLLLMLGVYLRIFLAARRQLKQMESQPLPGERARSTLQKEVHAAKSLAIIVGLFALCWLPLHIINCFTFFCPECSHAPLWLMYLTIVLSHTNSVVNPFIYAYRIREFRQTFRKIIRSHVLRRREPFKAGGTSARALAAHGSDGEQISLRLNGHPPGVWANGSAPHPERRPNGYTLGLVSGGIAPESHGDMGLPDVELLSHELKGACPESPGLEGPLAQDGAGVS

Regarding `CC(C)(Nc1ncnc2c1ncn2C1O[C@H](CO)[C@@H](O)[C@H]1O)c1ccccc1` (stereo partly drawn), in data set [1], the “k'” value came to 4.45. For the same molecule, the max coronary flow increase in data set [2] worked out at 7%.

`CC[C@@H](C)Nc1ncnc2c1ncn2[C@@H]1O[C@H](CO)[C@@H](O)[C@H]1O`: the “k'” value in [1] is on record as 0.89. In data set [3], this molecule registered a pKa of 3.7. The MPR in data set [4] came out at 0.88. Besides, on Albumin, the Amount bound stood at 0.36 M/g.

As to `OCCNc1ncnc2c1ncn2C1O[C@H](CO)[C@@H](O)[C@H]1O` (stereo partly drawn), the “k'” value in data set [1] was determined as 0.14. Further, the MPR in data set [4] was 0.14. The Amount bound on Albumin is 0.53 M/g.

Take `CCC(CC)Nc1ncnc2c1ncn2C1O[C@H](CO)[C@@H](O)[C@H]1O` (stereo partly drawn): in data set [1], the “k'” value was determined as 1.64. In addition, in data set [3], the pKa worked out at 3.3. Further, in [4], the MPR is 4. The same molecule registered an Amount bound on Albumin of 0.78 M/g.

Turning to `OC[C@H]1O[C@@H](n2cnc3c(NC4CCCCCC4)ncnc32)[C@H](O)[C@@H]1O`, the “k'” value in [1] is 4.04. Moreover, the MPR in data set [4] came to 0.18. Moreover, at Albumin, the Amount bound is 3.4 M/g.

Turning to `CCCCNc1ncnc2c1ncn2[C@@H]1O[C@H](CO)[C@@H](O)[C@H]1O`, the “k'” value in [1] was determined as 1.59. Moreover, the MPR in data set [4] turned out to be 0.38. The same molecule returned an Amount bound on Albumin of 1.06 M/g.

Take `CCCC(CCC)Nc1ncnc2c1ncn2C1O[C@H](CO)[C@@H](O)[C@H]1O` (stereo partly drawn): in data set [1], the “k'” value was 5.57. Further, the MPR in data set [4] was 0.81. Besides, the Amount bound at Albumin is 7.1 M/g.

For `OC[C@H]1OC(n2cnc3c(NCC4CCCCC4)ncnc32)[C@H](O)[C@@H]1O` (stereo partly drawn), the “k'” value in [1] came out at 4.67. Moreover, in [4], the MPR came to 0.14. Besides, the Amount bound on Albumin was 7.1 M/g.

For `OC[C@H]1O[C@@H](n2cnc3c(NCCc4ccccc4)ncnc32)[C@H](O)[C@@H]1O`, the “k'” value in [1] was found to be 1.77. This molecule displayed a pKa in [3] of 3.6. Moreover, in [4], the MPR turned out to be 2.

With `OC[C@H]1O[C@@H](n2cnc3c(NC4CC5CCC4C5)ncnc32)[C@H](O)[C@@H]1O` (stereo in doubt; 58), the “k'” value in data set [1] is listed as 2.64. Also, at Albumin, the Amount bound amounted to 2.09 M/g.

Regarding `CC(C)(C)Nc1ncnc2c1ncn2C1O[C@H](CO)[C@@H](O)[C@H]1O` (stereo partly drawn), the “k'” value in [1] was determined as 2.44. The MPR in data set [5] came to 7%.

Regarding `CC(C)(CCc1ccccc1)Nc1ncnc2c1ncn2C1O[C@H](CO)[C@@H](O)[C@H]1O` (stereo partly drawn), the “k'” value in data set [1] is given as 18.7. For the same molecule, in data set [6], the MPR is 4%.

For `C[C@H](Cc1ccccc1)Nc1ncnc2c1ncn2[C@@H]1O[C@H](CO)[C@@H](O)[C@H]1O` [(R)-PIA], the “k'” value in data set [1] is listed as 2.57. For the same molecule, the pKa in [3] was found to be 3.4.

On to `CC[C@H](C)Nc1ncnc2c1ncn2C1O[C@H](CO)[C@@H](O)[C@H]1O` (single isomer, unassigned), for which the “k'” value in data set [1] is recorded as 0.96. In addition, in [4], the MPR was determined as 2.6. The molecule further came in with an Amount bound on Albumin of 0.53 M/g.

On to `OC[C@H]1OC(n2cnc3c(OCCc4ccccc4)ncnc32)[C@H](O)[C@@H]1O` (stereo partly drawn), for which the “k'” value in data set [1] stood at 2.36. Besides, the MPR in [7] was 9%.

With `OC[C@H]1O[C@@H](n2cnc3c(NC4CCCCC4)ncnc32)[C@H](O)[C@@H]1O`, the “k'” value in [1] is 2.12. This molecule also registered an Amount bound on Albumin of 1.3 M/g.

`CC(C)Nc1ncnc2c1ncn2[C@@H]1O[C@H](CO)[C@@H](O)[C@H]1O`: the “k'” value in [1] was 0.54. For the same molecule, in data set [4], the MPR came out at 0.71. This molecule also registered an Amount bound on Albumin of 0.41 M/g.

In the case of `OC[C@H]1OC(n2cnc3c(NC4C5C[C@H]6C[C@@H](C5)C[C@@H]4C6)ncnc32)[C@H](O)[C@@H]1O` (stereo partly drawn), the “k'” value in data set [1] worked out at 12.2. Besides, the MPR in [8] was determined as 0.

Consider `CC1(Nc2ncnc3c2ncn3C2O[C@H](CO)[C@@H](O)[C@H]2O)CCCCC1` (stereo partly drawn), for which, in [1], the “k'” value amounted to 9.29. Further, the MPR in data set [9] was found to be 5%.

Regarding `CC(C)C(Nc1ncnc2c1ncn2C1O[C@H](CO)[C@@H](O)[C@H]1O)C(C)C` (stereo partly drawn), in [1], the “k'” value amounted to 1. The MPR in data set [4] is 0.75. On Albumin, this molecule gave an Amount bound of 2.97 M/g.

On to `CCC(C)(C)Nc1ncnc2c1ncn2C1O[C@H](CO)[C@@H](O)[C@H]1O` (stereo partly drawn), for which the “k'” value in data set [1] turned out to be 4.28. The MPR in [10] came out at 12%.

For the molecule `OC[C@H]1OC(n2cnc3c(NC(c4ccccc4)c4ccccc4)ncnc32)[C@H](O)[C@@H]1O` (stereo partly drawn), the “k'” value in [1] is on record as 6.11. Also, the MPR in [11] amounted to 27%.

Take `OC[C@H]1OC(n2cnc3c(NC45C[C@H]6C[C@@H](C4)C[C@@H](C5)C6)ncnc32)[C@H](O)[C@@H]1O` (stereo partly drawn): the “k'” value in [1] is given as 19.6. Further, in [12], the MPR amounted to 0.

Turning to `CC(CC1CCCCC1)Nc1ncnc2c1ncn2C1O[C@H](CO)[C@@H](O)[C@H]1O` (stereo partly drawn), the “k'” value in data set [1] was found to be 8.92. The MPR in [4] came to 0.15. The Amount bound at Albumin was found to be 19.3 M/g.

With `OC[C@H]1OC(n2cnc3c(NCC(O)c4ccccc4)ncnc32)[C@H](O)[C@@H]1O` (stereo partly drawn), the “k'” value in [1] stood at 0.79. The MPR in data set [4] came out at 1.4.

As to `OC[C@H]1O[C@@H](n2cnc3c(NC4CCCCCCC4)ncnc32)[C@H](O)[C@@H]1O`, in data set [1], the “k'” value is on record as 8.8. For the same molecule, the MPR in [13] amounted to 12%. At Albumin, this molecule registered an Amount bound of 10.1 M/g.

Turning to `CC1(C)C2CCC(CNc3ncnc4c3ncn4C3O[C@H](CO)[C@@H](O)[C@H]3O)C1C2` (stereo partly drawn), the “k'” value in [1] was found to be 21. Moreover, the MPR in data set [13] was 8%.

In the case of `C=CCNc1ncnc2c1ncn2[C@@H]1O[C@H](CO)[C@@H](O)[C@H]1O`, the “k'” value in [1] is 0.36. The MPR in data set [4] was determined as 0.23.

As to `CC(C)CNc1ncnc2c1ncn2C1O[C@H](CO)[C@@H](O)[C@H]1O` (stereo partly drawn), in [1], the “k'” value stood at 1. Moreover, the MPR in [4] was 0.75. On Albumin, this molecule showed an Amount bound of 0.74 M/g.

Turning to `CCCNc1ncnc2c1ncn2C1O[C@H](CO)[C@@H](O)[C@H]1O` (stereo partly drawn), in [1], the “k'” value is 0.57. In addition, the MPR in [4] worked out at 0.64.

`CCCCC(C)Nc1ncnc2c1ncn2C1O[C@H](CO)[C@@H](O)[C@H]1O` (stereo partly drawn): in data set [1], the “k'” value stood at 4.46. Also, in data set [4], the MPR was 0.56.

In the case of `C[C@H](CNc1ncnc2c1ncn2[C@@H]1O[C@H](CO)[C@@H](O)[C@H]1O)c1ccccc1`, the “k'” value in data set [1] was 3. Moreover, the MPR in data set [4] stood at 3.

In the case of `C[C@@H](Nc1ncnc2c1ncn2[C@@H]1O[C@H](CO)[C@@H](O)[C@H]1O)c1ccccc1`, in data set [1], the “k'” value is listed as 1.64. The pKa in data set [3] turned out to be 3.3. In addition, the MPR in [4] was determined as 0.52.

In general, pKa refers to the negative logarithm of the acid dissociation constant.
